Measurements as given in ChEMBL document CHEMBL3351414, “Novel 9'-substituted-noscapines: synthesis with Suzuki cross-coupling, structure elucidation and biological evaluation” (Eur J Med Chem, 2014).
The source made the active and inactive calls. The calls are words filed in the database; no cut-off is given here.

Tests used:
PBL [1] = test: Cytotoxicity against PHA-stimulated human PBLs assessed as reduction in cell growth; format: cell-based
Outline: (§1)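 Peripheral blood lymphocytes from healthy donors, tested either resting (no PHA) or PHA-stimulated. Value is the concentration reducing cell growth by 50%, mean ± SEM of three separate experiments.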

Tubulin = Tubulin (Bos taurus, UniProt Q6B856+Q862L2+Q862F3); test: Inhibition of bovine brain tubulin assessed as rate of assembly preincubated for 15 mins by turbidimetry
Outline: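 Bovine brain tubulin at 10 µM (1.0 mg/mL) in 0.8 M monosodium glutamate pH 6.6 with 4% DMSO and varying compound was preincubated 15 min at 30 °C, then chilled. GTP was added to 0.4 mM final and the temperature jumped from 0 to 30 °C. Turbidity was followed at 350 nm, scoring either maximum rate or extent of assembly at 20 min.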

HeLa [2] = test: Effect on cell morphology in human HeLa cells at 25 uM after 24 hrs using phalloidin staining by confocal microscopy; format: functional, cell-based
Outline: (§2)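 After 24 h at 25 µM, HeLa cells were stained with anti-PCM1 and Alexa-conjugated secondary antibody, with phalloidin-tetramethylrhodamine B for actin and DAPI for nuclei. Cells were imaged by confocal microscopy at 60×.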

HeLa [3] = test: Effect on cell morphology in human HeLa cells assessed as disorganization of actin filament at 25 uM after 24 hrs by confocal microscopy relative to control; format: functional, cell-based; outline: as §2
HeLa [4] = test: Cell cycle arrest in human HeLa cells assessed as accumulation at G2/M phase after 24 hrs by flow cytometry; format: functional, cell-based
Outline: (§3)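 5×10^5 HeLa or Jurkat cells exposed to graded compound concentrations for 24 h. Cells were fixed in ice-cold 70% ethanol, lysed with RNase A/0.1% Triton X-100 buffer and stained with propidium iodide. DNA content was read by flow cytometry. Phase percentages are mean ± SEM of three independent experiments.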

Jurkat [5] = test: Cell cycle arrest in human Jurkat cells assessed as accumulation at G2/M phase after 24 hrs by flow cytometry; format: functional, cell-based; outline: as §3
HeLa [6] = test: Cell cycle arrest in human HeLa cells assessed as accumulation at G2/M phase at 10 to 25 uM after 24 hrs by flow cytometry; format: functional, cell-based; outline: as §3
HeLa [7] = test: Cell cycle arrest in human HeLa cells assessed as accumulation at G2/M phase at 25 uM after 24 hrs by flow cytometry; format: functional; outline: as §3
HeLa [8] = test: Induction of apoptosis in human HeLa cells assessed as early apoptotic cells at 25 uM after 24 hrs using Annexin-V/PI staining by flow cytometry (reference value: 5.26 %); format: functional
HeLa [9] = test: Induction of apoptosis in human HeLa cells assessed as late apoptotic cells at 25 uM after 24 hrs using Annexin-V/PI staining by flow cytometry (reference value: 4.31 %); format: functional
HeLa [10] = test: Induction of apoptosis in human HeLa cells assessed as late necrotic cells at 25 uM after 24 hrs using Annexin-V/PI staining by flow cytometry (reference value: 3.70 %); format: functional
HeLa [11] = test: Induction of apoptosis in human HeLa cells at 6.2 to 50 uM using Annexin-V/PI staining by flow cytometry; format: functional, cell-based; details: TDE = time-dependent effect
HeLa [12] = test: Induction of apoptosis in human HeLa cells assessed as mitochondrial membrane depolarization after 24 to 48 hrs using JC-1 staining-based fluorescence assay; format: functional, cell-based
Outline: (§4)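 Mitochondrial membrane potential was read with the JC-1 dye in HeLa cells after 24 or 48 h at graded concentrations. Data are mean ± SEM of three independent experiments.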

HeLa [13] = test: Induction of apoptosis in human HeLa cells assessed as mitochondrial membrane depolarization at 6.2 to 50 uM using JC-1 staining-based fluorescence assay; format: functional, cell-based; details: TDE = time-dependent effect; outline: as §4
HeLa [14] = test: Induction of apoptosis in human HeLa cells assessed as ROS production at 6.2 to 50 uM after 24 to 48 hrs using H2-DCFDA -based flow cytometry relative to control; format: functional, cell-based
Outline: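 HeLa cells incubated 24 or 48 h at the indicated concentrations, stained with H2-DCFDA and analysed by flow cytometry. Data are mean ± SEM of three independent experiments.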

HeLa [15] = test: Induction of apoptosis in human HeLa cells assessed as caspase 3 cleavage at 25 uM after 24 to 48 hrs by Western blot analysis; format: functional, cell-based
Outline: (§5)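 HeLa cells treated 24 or 48 h at 25 µM, then lysed. 20 µg protein per lane was run on SDS-PAGE and transferred to PVDF. Membranes were probed 2 h at room temperature for cleaved caspase-9, caspase-3, cleaved PARP, Bcl-2, Mcl-1 or Bax, with peroxidase secondary antibody and ECL. β-Actin reprobe served as loading control.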

HeLa [16] = test: Induction of apoptosis in human HeLa cells assessed as PARP cleavage at 25 uM after 24 to 48 hrs by Western blot analysis; format: functional, cell-based; outline: as §5
HeLa [17] = test: Induction of apoptosis in human HeLa cells assessed as reduction in Bcl-2 expression at 25 uM after 48 hrs by Western blot analysis; format: functional, cell-based; outline: as §5
HeLa [18] = test: Induction of apoptosis in human HeLa cells assessed as reduction in Mcl-1 expression at 25 uM after 48 hrs by Western blot analysis; format: functional, cell-based; outline: as §5
HeLa [19] = test: Antiproliferative activity against human HeLa cells assessed as reduction in cell viability after 72 hrs by MTT assay; format: functional, cell-based
Outline: (§6)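 Cells kept in RPMI-1640 (Jurkat, SEM, RS4;11) or DMEM (A549, HeLa, IGROV-1, HT-29) with 10% FBS plus penicillin/streptomycin. 8×10^3 cells per well were left 18 h at 37 °C in 5% CO2. Medium was then replaced with fresh medium holding graded compound concentrations from 10 mM DMSO stocks. Cells were incubated 72 h and viability read by MTT. IC50 is the mean ± SEM from dose–response curves of at least three independent experiments.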

Jurkat [20] = test: Antiproliferative activity against human Jurkat cells assessed as reduction in cell viability after 72 hrs by MTT assay; format: functional, cell-based; outline: as §6
[21] = Antiproliferative activity against human SEM cells assessed as reduction in cell viability after 72 hrs by MTT assay; format: functional, cell-based; outline: as §6
[22] = Antiproliferative activity against human RS4:11 cells assessed as reduction in cell viability after 72 hrs by MTT assay; format: functional, cell-based; details: RS4-11, 72 h; outline: as §6
CCRF-CEM = test: Antiproliferative activity against human CEM cells assessed as reduction in cell viability after 72 hrs by MTT assay; format: functional, cell-based
LoVo = test: Antiproliferative activity against human LoVo cells assessed as reduction in cell viability after 72 hrs by MTT assay; format: functional, cell-based
HT-29 = test: Antiproliferative activity against human HT-29 cells assessed as reduction in cell viability after 72 hrs by MTT assay; format: functional, cell-based; details: HT-29, 72 h; outline: as §6
A549 = test: Antiproliferative activity against human A549 cells assessed as reduction in cell viability after 72 hrs by MTT assay; format: functional, cell-based; details: A549, 72 h; outline: as §6
IGROV-1 = test: Antiproliferative activity against human IGROV1 cells assessed as reduction in cell viability after 72 hrs by MTT assay; format: functional, cell-based; details: IGROV-1, 72 h; outline: as §6
PBL [23] = test: Cytotoxicity against resting human PBLs assessed as reduction in cell growth; format: cell-based; outline: as §1
Tubulin (Bos taurus) = Tubulin (Bos taurus) (UniProt Q6B856+Q862L2+Q862F3); test: Displacement of [3H]colchicine from bovine brain tubulin at 500 uM after 10 mins by liquid scintillation counting

COc1ccc2c(c1OC)C(=O)O[C@@H]2[C@H]1c2c(c(C)c3c(c2OC)OCO3)CCN1C
IC50 (PBL [1]): > 200 µM
IC50 (Tubulin): 220 µM
Activity (HeLa [2]): Active
Activity (HeLa [3]): Active
Activity (HeLa [4]): Dose-dependent effect
Activity (Jurkat [5]): Dose-dependent effect
Activity (HeLa [6]): Active
Activity (HeLa [7]): >80%
Activity (HeLa [8]): 12.5%
Activity (HeLa [9]): 13.9%
Activity (HeLa [10]): 17.1%
Activity (HeLa [11]): tde
Activity (HeLa [12]): Dose-dependent effect
Activity (HeLa [13]): tde
Activity (HeLa [14]): Active
Activity (HeLa [15]): Active
Activity (HeLa [16]): Active
Activity (HeLa [17]): Active
Activity (HeLa [18]): Active
IC50 (HeLa [19]): 5.2 µM
IC50 (Jurkat [20]): 5.9 µM
IC50 [21]: 4.3 µM
IC50 [22]: 15.8 µM
IC50 (CCRF-CEM): 8.8 µM
IC50 (LoVo): 66.3 µM
IC50 (HT-29): 34 µM
IC50 (A549): > 100 µM
IC50 (IGROV-1): 62.4 µM
IC50 (PBL [23]): > 200 µM
inhibition (Tubulin (Bos taurus)): 39%

COc1ccc2c(c1OC)C(=O)O[C@@H]2[C@H]1c2c(c(Br)c3c(c2OC)OCO3)CCN1C
IC50 (PBL [1]): 92.2 µM
IC50 (Tubulin): > 400 µM
Activity (HeLa [2]): Active
Activity (HeLa [3]): Active
Activity (HeLa [4]): Dose-dependent effect
Activity (Jurkat [5]): Dose-dependent effect
Activity (HeLa [6]): Active
Activity (HeLa [7]): >80%
Activity (HeLa [8]): 57.3%
Activity (HeLa [9]): 44.7%
Activity (HeLa [10]): 53.7%
Activity (HeLa [11]): tde
Activity (HeLa [12]): Dose-dependent effect
Activity (HeLa [13]): tde
Activity (HeLa [14]): Active
Activity (HeLa [15]): Active
Activity (HeLa [16]): Active
Activity (HeLa [17]): Active
Activity (HeLa [18]): Active
IC50 (HeLa [19]): 2.6 µM
IC50 (Jurkat [20]): 3 µM
IC50 [21]: 1.8 µM
IC50 [22]: 1.4 µM
IC50 (CCRF-CEM): 2.8 µM
IC50 (LoVo): 42.8 µM
IC50 (HT-29): 18.7 µM
IC50 (A549): 73.9 µM
IC50 (IGROV-1): 78.2 µM
IC50 (PBL [23]): > 200 µM
inhibition (Tubulin (Bos taurus)): 34%

COc1ccc2c(c1OC)C(=O)O[C@@H]2[C@H]1c2c(c(-c3ccc(C)cc3)c3c(c2OC)OCO3)CCN1C
IC50 (PBL [1]): > 200 µM
IC50 (Tubulin): 45 µM
Activity (HeLa [2]): Active
Activity (HeLa [3]): Active
Activity (HeLa [4]): Dose-dependent effect
Activity (Jurkat [5]): Dose-dependent effect
Activity (HeLa [6]): Active
Activity (HeLa [7]): >80%
Activity (HeLa [8]): 14.3%
Activity (HeLa [9]): 22.9%
Activity (HeLa [10]): 11.1%
Activity (HeLa [11]): tde
Activity (HeLa [12]): Dose-dependent effect
Activity (HeLa [13]): tde
Activity (HeLa [14]): Active
Activity (HeLa [15]): Active
Activity (HeLa [16]): Active
Activity (HeLa [17]): Active
Activity (HeLa [18]): Active
IC50 (HeLa [19]): 12.8 µM
IC50 (Jurkat [20]): 5.1 µM
IC50 [21]: 7.4 µM
IC50 [22]: 16.4 µM
IC50 (CCRF-CEM): 11.8 µM
IC50 (LoVo): 41.8 µM
IC50 (HT-29): 24.9 µM
IC50 (A549): 22.2 µM
IC50 (IGROV-1): 66.3 µM
IC50 (PBL [23]): > 200 µM
inhibition (Tubulin (Bos taurus)): 64%
